Assay outcomes deposited in PubChem BioAssay by several laboratories.
NALP1 yeast inh – NALP1 inflammasome inhibitors in reconstituted yeast, colorimetric, S. cerevisiae, triplicate retest; S. cerevisiae NALP1/ASC/caspase-1 growth, X-gal OD620, 72 h; inhibition, % at 10 µM; 280,000 tested, 0.61% active; in the data active means inhibition mostly above about 24%, no sharp cut-off; inactive means mostly below about 32%
ATG4B inhibitor – ATG4B protease inhibitors, primary screen, biochemical, fluorescence, uHTS. Cysteine protease ATG4B (Homo sapiens), Q9Y4P1. ATG4B cleavage of LC3-PLA2, NBD-HPC fluorescence, 1 h. inhibition, % at 8.33 µM. 340,000 tested, 0.51% active. AID 504462, 2011; in the data active means inhibition above about 40%
Target sequence (Q9Y4P1 whole entry, looked up): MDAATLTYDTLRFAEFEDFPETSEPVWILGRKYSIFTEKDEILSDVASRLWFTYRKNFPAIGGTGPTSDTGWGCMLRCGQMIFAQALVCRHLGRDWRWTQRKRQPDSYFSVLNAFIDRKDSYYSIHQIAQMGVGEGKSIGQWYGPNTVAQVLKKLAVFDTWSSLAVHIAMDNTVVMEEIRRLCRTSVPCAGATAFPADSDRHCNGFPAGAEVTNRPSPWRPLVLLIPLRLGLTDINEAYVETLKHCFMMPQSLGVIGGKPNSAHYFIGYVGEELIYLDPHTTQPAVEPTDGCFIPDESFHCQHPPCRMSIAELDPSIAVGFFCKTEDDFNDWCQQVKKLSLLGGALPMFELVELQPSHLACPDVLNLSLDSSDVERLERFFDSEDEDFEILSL
UCH37 inh – inhibitors of human UCH37 deubiquitinase, primary screen, biochemical, Ub-AMC cleavage, fluorescence; Ubiquitin carboxyl-terminal hydrolase isozyme L5 (Homo sapiens), Q9Y5K5; purified proteasome/UCH37; inhibition, % (test concentration not listed); 330,000 tested, 0.33% active;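 active means mean inhibition over replicate wells above about 20%, limit read from the data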
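Reagent: Ub-AMC substrate; assay system: Proteasome-associated human UCH37 deubiquitinase; controls: no-proteasome and no-compound wells; read-out: % inhibition of Ub-AMC cleavage fluorescence; timing: 30 min preincubation with enzyme, 25 min cleavage at room temperature; signal: AMC fluorescence from Ub-AMC cleavage, excitation 355 nm, emission 460 nm; buffer or medium: Tris-HCl pH 7.4 plus ovalbumin, ATP-MgCl2, DTT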
ALR H2O2 inh – inhibitors of human ALR sulfhydryl oxidase, primary screen, biochemical, H2O2 detection, HRP-luminol luminescence, single point; purified ALR, DTT oxidation; FAD-linked sulfhydryl oxidase ALR (Homo sapiens), P55789; 290,000 tested, 3.8% active; AID 485317, 2010; inhibition, % (test concentration not listed);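 active means mean replicate inhibition above about 79%, with every replicate also reaching it, limit read from the data; inconclusive means only one of the two criteria met; inactive means mean below limit and not every replicate reaching it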
NLRP3 yeast inh – NALP3 inflammasome inhibitors in reconstituted yeast, primary screen, luminescence, uHTS | inhibition, % at 10 µM | 330,000 tested, 0.39% active | Yeast reconstituted NLRP3/ASC/caspase-1, beta-gal luminescence, 24 h;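 active means inhibition of 50% or more; inactive means inhibition below 50%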
Calb FLC – C. albicans growth inhibition with fluconazole, primary screen, CaCi-2 strain, Alamar Blue fluorescence. C. albicans CaCi-2 + fluconazole, 48 h. growth inhibition, % (no concentration beside the values). 300,000 tested, 0.57% active. AID 1979, 2009;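 active means growth inhibition above about 58% in most replicates, limit read from the data, passing the limit was not always enough; inconclusive means exactly half the replicates above a set limit; inactive means most replicates below a set limit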;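 further: all wells also contain fluconazole at 8 µg/ml as a sub-toxic cotreatment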
Numbers stand for hits. Compounds with a hit are over-represented: about 4.8% of the library has one in this group of screens.

c1ccc2sc(SCc3ccc(-c4nnco4)cc3)nc2c1 was read as NALP1 yeast inh inactive, ATG4B inhibitor inactive, UCH37 inh inactive, ALR H2O2 inh inactive, NLRP3 yeast inh inactive and Calb FLC inactive.
For CCOc1ccc(C(=O)Nc2cccc(C(=O)O)c2)cc1Cl the results were NALP1 yeast inh inactive, ATG4B inhibitor inactive, UCH37 inh inactive, ALR H2O2 inh inactive, NLRP3 yeast inh inactive and Calb FLC inactive.
`O=C(O)c1ccccc1C(=O)c1ccc(N2CCCC2)c([N+](=O)[O-])c1` gave NALP1 yeast inh inactive, ATG4B inhibitor inactive, UCH37 inh inactive, ALR H2O2 inh inactive, NLRP3 yeast inh inactive and Calb FLC inactive.
Screening CC(NC(=O)/C(C#N)=C/c1ccco1)c1ccccc1 (stereo not given) returned ATG4B inhibitor inactive, UCH37 inh inactive, ALR H2O2 inh inactive, NLRP3 yeast inh inactive and Calb FLC inactive.
Nc1[nH]n2c(=O)cc(-c3ccccc3)nc2c1N=Nc1ccc2c(c1)OCO2 was read as NALP1 yeast inh 41.5, UCH37 inh inactive, ALR H2O2 inh inactive, NLRP3 yeast inh inactive and Calb FLC inactive.
For CCc1ccc(-c2nc(CS(=O)CC(=O)NC3CCCCCC3)c(C)o2)cc1 (stereo not given) the results were NALP1 yeast inh inactive, ATG4B inhibitor inactive, UCH37 inh inactive, ALR H2O2 inh 99, NLRP3 yeast inh inactive and Calb FLC inactive.
Screening O=C(CSc1nccn1Cc1ccco1)Nc1ccc(F)cc1 returned NALP1 yeast inh inactive, ATG4B inhibitor inactive, UCH37 inh inactive, ALR H2O2 inh 99.1, NLRP3 yeast inh inactive and Calb FLC inactive.
Screening CCCCC(=O)c1c(O)c2ccccc2oc1=O returned NALP1 yeast inh inactive, ATG4B inhibitor inactive, UCH37 inh inactive, ALR H2O2 inh inactive, NLRP3 yeast inh inactive and Calb FLC inactive.
Screening Cc1cc(C=Nn2cnnc2)c(C)n1-c1ccc2ncccc2c1 returned UCH37 inh inactive.
For Nc1nnnn1N=Cc1ccc(Cl)cc1 the results were UCH37 inh inactive.
`CCOc1cc(C=NNC(=O)Nc2ccccc2)ccc1O` gave UCH37 inh inactive.
`Nc1nnc2c(n1)CCCC2` gave NALP1 yeast inh inactive, ATG4B inhibitor inactive, UCH37 inh 21, ALR H2O2 inh inactive, NLRP3 yeast inh inactive and Calb FLC inactive.
Cc1ccccc1NC(=S)Nc1ccc2[nH]c(=O)[nH]c2c1 was read as NALP1 yeast inh inactive, ATG4B inhibitor inactive, UCH37 inh inactive, ALR H2O2 inh 88, NLRP3 yeast inh inactive and Calb FLC inactive.
CCOC(=O)c1c(N)nn(C(=O)C(C)C)c1-c1ccccc1 was read as NALP1 yeast inh 38, ATG4B inhibitor inactive, UCH37 inh inactive, ALR H2O2 inh inactive and NLRP3 yeast inh inactive.
Screening Cc1[nH]c2ccccc2c1CCC(N)=O returned NALP1 yeast inh inactive, ATG4B inhibitor inactive, UCH37 inh inactive, ALR H2O2 inh 99, NLRP3 yeast inh inactive and Calb FLC inactive.
For Cc1cc(C)nc(NC(=NCc2ccc3c(c2)OCO3)NC(=O)Nc2ccccc2)n1 the results were ATG4B inhibitor inactive, UCH37 inh inactive, ALR H2O2 inh inactive, NLRP3 yeast inh inactive and Calb FLC 122.
For Nc1nc(-c2ccccc2Br)cs1 the results were NALP1 yeast inh inactive, ATG4B inhibitor inactive, UCH37 inh inactive, ALR H2O2 inh 98.0, NLRP3 yeast inh inactive and Calb FLC inactive.
Screening COc1cccc(NC(=O)c2ccccc2-c2ccccc2C(=O)O)c1 returned NALP1 yeast inh inactive, ATG4B inhibitor inactive, UCH37 inh inactive, ALR H2O2 inh inactive, NLRP3 yeast inh inactive and Calb FLC inactive.
Screening COc1ccc(Br)cc1-c1nc(CCl)cs1 returned NALP1 yeast inh inactive, ATG4B inhibitor inactive, UCH37 inh inactive, ALR H2O2 inh 95, NLRP3 yeast inh inactive and Calb FLC inactive.
Screening COc1ccc(C=NNC(=O)C(=O)N2CCCCCC2)cc1[N+](=O)[O-] returned UCH37 inh inactive.
COc1ccc(OC)c(Cc2nnc(CCC(=O)N3CCCCC3c3nccs3)o2)c1 (stereo not given) was read as NALP1 yeast inh inactive, ATG4B inhibitor inactive, UCH37 inh inactive, ALR H2O2 inh inactive, NLRP3 yeast inh inactive and Calb FLC inactive.
